Experimental data taken from ChEMBL document CHEMBL1126060, “Spiropiperidines as high-affinity, selective sigma ligands” (J Med Chem, 1992).

Molecular target: D(2) dopamine receptor (Rattus norvegicus, UniProt P61169)
Experiment: In vitro for the binding affinity against dopamine receptor D2 by using [3H](-)-sulpiride as radioligand in rat striatum.
Assay type: tissue-based
Method in brief: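 Displacement of [³H]-(-)-sulpiride from rat striatal homogenates. Values are reported as -log₁₀(IC₅₀), the mean of two to three independent determinations. Values without error limits are the mean of two independent experiments.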

Chain of D(2) dopamine receptor (P61169 whole entry): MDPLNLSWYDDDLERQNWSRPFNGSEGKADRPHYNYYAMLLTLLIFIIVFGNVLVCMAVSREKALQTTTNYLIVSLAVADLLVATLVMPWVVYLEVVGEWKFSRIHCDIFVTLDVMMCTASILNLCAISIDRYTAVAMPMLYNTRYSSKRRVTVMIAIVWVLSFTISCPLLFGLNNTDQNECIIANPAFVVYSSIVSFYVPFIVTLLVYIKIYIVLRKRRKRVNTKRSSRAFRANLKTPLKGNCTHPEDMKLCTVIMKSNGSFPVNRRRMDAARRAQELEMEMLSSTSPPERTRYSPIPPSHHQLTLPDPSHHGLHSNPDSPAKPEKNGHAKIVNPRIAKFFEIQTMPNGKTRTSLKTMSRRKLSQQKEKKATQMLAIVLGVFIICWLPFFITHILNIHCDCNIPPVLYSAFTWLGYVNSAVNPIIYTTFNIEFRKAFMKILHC

First: CCCCCCN1CCC2(CCc3ccccc32)CC1
Second: CCCCCCN1CCC2(CCCc3ccccc32)CC1
The IC50 of the first is 2.7-fold higher: 5.5 µM for the first, 2.04 µM for the second. The second is the more potent here.

Going from CCCCN1CCC2(CCCCc3ccccc32)CC1 to CCCCN1CCC2(CCCc3ccccc32)CC1, the IC50 rises from 2.51 µM to 11 µM (4.4-fold). The first is the more potent here.

Going from COc1ccc(CN2CCC3(CCc4ccccc43)CC2)cc1 to COc1ccc(CN2CCC3(CCCc4ccccc43)CC2)cc1, the IC50 falls from 0.617 µM to 0.12 µM (5.1-fold). The second is the more potent here.

Going from CC(C)=CCN1CCC2(CCc3ccccc32)CC1 to CC(C)=CCN1CCC2(CCCc3ccccc32)CC1, the IC50 falls from 17 µM to 5.5 µM (3.1-fold). The second is the more potent here.

Going from c1ccc2c(c1)CCCC21CCN(CC2CCCCC2)CC1 to c1ccc2c(c1)CCC21CCN(CC2CCCCC2)CC1, the IC50 rises from 1.95 µM to 6.61 µM (3.4-fold). The first is the more potent here.

First: c1ccc(CN2CCC3(CCc4ccccc43)CC2)cc1
Second: c1ccc(CN2CCC3(CCCCc4ccccc43)CC2)cc1
The IC50 of the first is 4.2-fold lower: 0.891 µM for the first, 3.72 µM for the second.

Going from CCCCN1CCC2(CCc3ccccc32)CC1 to Cc1ccc(CN2CCC3(CCCc4ccccc43)CC2)cc1, the IC50 falls from 3.98 µM to 0.174 µM (23-fold).
